pKi: −log10 of the molar value. Activity calls are given as the source filed them. The calls are words filed in the database; no cut-off is given here.
Columns and labels:
[1] = target: T1, Cysteinyl leukotriene receptor 1 (Cavia porcellus, UniProt Q2NNR5); assay: Binding affinity against Cysteinyl leukotriene D4 receptor from guinea pig lung was determined using [3H]LTD4 (0.2 nM)
T1 sequence (Q2NNR5 whole entry): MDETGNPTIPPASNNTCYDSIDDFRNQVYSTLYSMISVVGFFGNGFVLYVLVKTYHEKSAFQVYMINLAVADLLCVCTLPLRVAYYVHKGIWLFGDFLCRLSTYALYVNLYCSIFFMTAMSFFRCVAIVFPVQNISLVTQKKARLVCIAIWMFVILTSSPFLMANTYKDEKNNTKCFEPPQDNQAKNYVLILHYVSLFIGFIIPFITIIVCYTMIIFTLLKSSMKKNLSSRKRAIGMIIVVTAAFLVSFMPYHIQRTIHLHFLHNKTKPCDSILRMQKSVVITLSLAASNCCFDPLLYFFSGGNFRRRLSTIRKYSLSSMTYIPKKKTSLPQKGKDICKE
How it was run: (§1)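 Membranes from guinea pig lung were incubated with 0.2 nM [3H]LTD4. Ki was derived from an IC50 read graphically, using at least four compound concentrations run in duplicate. Single-concentration values are % inhibition of specific binding at the stated concentration. Results are mean ± SEM with N separate experiments.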

[2] = target: Cysteinyl leukotriene receptor (Cavia porcellus); assay: Inhibition of the spasmogenic activity of LTD4 in guinea pig parenchymal strips.
[3] = target: T2, Cysteinyl leukotriene receptor 1 (Cavia porcellus) (UniProt Q2NNR5); assay: Binding affinity at 10 uM against Cysteinyl leukotriene D4 receptor from guinea pig lung by [3H]LTD4 (0.2 nM) displacement.; how it was run: as §1
T2 sequence (whole entry): T1 sequence (Q2NNR5 whole entry)

[4] = organism: Cavia porcellus; assay: Ability to inhibit the spasmogenic activity of LTD4 in guinea pig parenchymal strips at 10 uM; format: functional
[5] = target: T1, Cysteinyl leukotriene receptor 1; assay: Compound was evaluated for inhibition against binding of [3H]LTD4 to Cysteinyl leukotriene D4 receptor; how it was run: as §1
[6] = organism: Cavia porcellus; assay: Compound was evaluated for its effect on PGF2-alpha induced contractions of guinea pig peripheral lung strips; No significant effect up to 50 uM; format: functional
[7] = organism: Cavia porcellus; assay: Compound was evaluated for its effect on histamine induced contractions of guinea pig peripheral lung strips; No significant effect up to 50 uM; format: functional
[8] = organism: Cavia porcellus; assay: Compound was evaluated for its effect on methacholine induced contractions of guinea pig peripheral lung strips; No significant effect up to 50 uM; format: functional
[9] = organism: Cavia porcellus; assay: Oral activity expressed as effective dose in LTD4-induced wheal assay in guinea pig; format: functional
How it was run: (§2)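 Guinea pigs received compound orally 60 min before intradermal LTD4 challenge, and wheal formation was scored. ED50 came from linear regression over at least three doses, with at least five animals per point. Other values are % inhibition at the indicated mg/kg dose.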

[10] = organism: Cavia porcellus; assay: Oral activity expressed as effective dose in leukotriene mediated anaphylaxis assay in guinea pig; format: functional
How it was run: (§3)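 Immunized guinea pigs were pretreated with pyrilamine, propranolol and indomethacin, given compound orally, then challenged with aerosolized ovalbumin. Mortality was the end point. ED50 was determined graphically from at least three doses with at least six animals per dose. Other values are % inhibition at the indicated mg/kg dose.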

[11] = tested on: Cavia porcellus; assay: Effective dose to antagonize antigen induced bronchoconstrictive response (intraduodenal administration); format: functional
How it was run: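 Actively sensitized guinea pigs were pretreated with indomethacin, pyrilamine and propranolol, then given compound intraduodenally and challenged with iv ovalbumin. Inhibition of bronchoconstriction was measured. ED50 is reported with 95% CI.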

[12] = tested on: Cavia porcellus; assay: Effective dose to antagonize bronchoconstrictive response of LTD4 at 0.8 ug/kg (i.v.); format: functional; details: Lung, iv
[13] = organism: Cavia porcellus; assay: Compound was evaluated for its effect on LTC4 induced contractions of guinea pig peripheral lung strips; format: functional
How it was run: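 Guinea pig lung parenchymal strips were suspended in a tissue bath and contracted with 0.2 nM LTC4. IC50 was determined graphically from at least four concentrations. Results are mean ± SEM with N separate experiments, or % inhibition at the stated concentration.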

[14] = organism: Cavia porcellus; assay: Compound was evaluated for its effect on LTD4 induced contractions of guinea pig peripheral lung strips; format: functional
[15] = organism: Cavia porcellus; assay: Compound was evaluated for its effect on LTE4 induced contractions of guinea pig peripheral lung strips; format: functional
[16] = organism: Cavia porcellus; assay: Half life was determined; details: guinea pig
[17] = tested on: Arachidonate 5-lipoxygenase (Cavia porcellus); assay: Percent inhibition against 5-lipoxygenase from guinea pig polymorphonuclear […]; details: concentration not given here
[18] = organism: Cavia porcellus; assay: Oral activity expressed as percent inhibition in leukotriene mediated anaphylaxis assay in guinea pig at 60 uM; format: functional; details: in the assay text read “60 mg/kg” for “60 uM”; how it was run: as §3
[19] = tested on: Cavia porcellus; assay: Oral activity expressed as percent inhibition in LTD4-induced wheal assay in guinea pig at 18 mg/kg
[20] = organism: Cavia porcellus; assay: Oral activity expressed as percent inhibition in LTD4-induced wheal assay in guinea pig at 10 uM; format: functional; details: in the assay text read “at 10 mg/kg” for “at 10 uM”; how it was run: as §2
[21] = tested on: Cysteinyl leukotriene receptor (Cavia porcellus); assay: inhibition of the spasmogenic activity of LTD4 in guinea pig parenchymal strips at 10 uM.
[22] = organism: Cavia porcellus; assay: Ability to inhibit the spasmogenic activity of LTC4 in guinea pig parenchymal strips at 1 uM
[23] = target: T2, Cysteinyl leukotriene receptor 1 (Cavia porcellus); assay: Binding affinity against Cysteinyl leukotriene D4 receptor from guinea pig lung was determined using [3H]LTD4 (0.2 nM) at compound concentration of 1 uM; how it was run: as §1
[24] = organism: Cavia porcellus; assay: Oral activity expressed as percent inhibition in leukotriene mediated anaphylaxis assay in guinea pig at 30 uM; format: functional; details: in the assay text read “30 mg/kg” for “30 uM”; how it was run: as §3
[25] = organism: Cavia porcellus; assay: Oral activity expressed as percent inhibition in LTD4-induced wheal assay in guinea pig at 9 uM; format: functional; details: in the assay text read “at 9 mg/kg” for “at 9 uM”; how it was run: as §2

Row | SMILES | pKi [1] | IC50 [2] | inhibition [3] | inhibition [21] | also measured
1 | c1ccc2nc(COc3ccc(CCc4nnn[nH]4)cc3)ccc2c1 | 6.80 | 0.28 µM | – | – | –
2 | c1ccc2nc(COCc3ccc(OCCCc4nnn[nH]4)cc3)ccc2c1 | 5.92 | – | – | – | –
3 | c1cc(OCCCc2nnn[nH]2)cc(OCc2cc3ccccc3cn2)c1 | – | – | 45% | – | inhibition at 10 µM [4]: 68%
4 | c1cc(OCCCc2nnn[nH]2)cc(OCc2ccc3ccccc3n2)c1 | 7.38 | 0.079 µM | – | – | pKi [5]: 7.38; Activity [6]: inactive; Activity [7]: inactive; Activity [8]: inactive; ED50 [9]: 6.9 mg/kg; ED50 [10]: 16 mg/kg; ED50 [11]: 2.5 mg/kg; ED50 [12]: 1.1 mg/kg; Kb [13]: ~0.09 µM; Kb [14]: ~0.09 µM; Kb [15]: ~0.09 µM; half-life [16]: ~4 h; inhibition [17]: 9%
5 | c1cc(OCc2ccc3ccccc3n2)cc(OCc2nn[nH]n2)c1 | 7.07 | 0.14 µM | – | – | Inhibition [18]: 67%; Inhibition [19]: 18%
6 | O=C(O)CCCOc1cccc(OCc2ccc3ccccc3n2)c1 | – | – | – | – | ED50 [9]: 7.2 mg/kg; ED50 [10]: 20 mg/kg
7 | c1ccc2nc(COc3ccc(SCCCc4nnn[nH]4)cc3)ccc2c1 | 7.51 | 0.025 µM | – | – | Inhibition [20]: 23%
8 | c1ccc(-c2ccc(COc3cccc(OCCCc4nnn[nH]4)c3)nc2)cc1 | – | – | 58% | 22% | –
9 | c1ccc(COc2ccc(OCCCc3nnn[nH]3)cc2OCc2ccc3ccccc3n2)cc1 | – | – | 57% | 44% | –
10 | c1ccc2nc(COc3ccc(OCCCc4nnn[nH]4)cc3)ncc2c1 | 6.30 | – | – | 75% | –
11 | c1ccc(OCc2ccc3ccccc3n2)cc1 | 6.00 | – | – | – | –
12 | c1ccc(COc2cccc(OCCCc3nnn[nH]3)c2)cc1 | – | – | 12% | 9% | –
13 | CCOC(=O)c1ccc(COc2ccc(OCCCc3nnn[nH]3)cc2)nc1 | – | – | 35% | 41% | –
14 | O=C(O)c1ccc(COc2ccc(OCCCc3nnn[nH]3)cc2)nc1 | – | – | 30% | 22% | –
15 | c1ccc2[nH]c(COc3ccc(OCCCc4nnn[nH]4)cc3)nc2c1 | – | – | 28% | 42% | –
16 | CCc1ccc(OCc2ccc3ccccc3n2)cc1OCCCc1nnn[nH]1 | 6.62 | 0.25 µM | – | – | –
17 | c1ccc2sc(COc3ccc(OCCCc4nnn[nH]4)cc3)nc2c1 | 6.62 | – | – | 59% | –
18 | c1ccc(COc2cccc(OCCCc3nnn[nH]3)c2)nc1 | – | – | 10% | 18% | –
19 | c1ccc(Oc2cccc(COc3cccc(OCCCc4nnn[nH]4)c3)n2)cc1 | – | – | 48% | 9% | –
20 | c1cc(OCCCc2nnn[nH]2)cc(OCc2ccc3ccccc3c2)c1 | – | – | 0% | 12% | –
21 | O=C(NCc1ccc2ccccc2n1)c1ccc(OCCCc2nnn[nH]2)cc1 | – | – | 18% | -3% | –

Row | SMILES | pKi [1] | IC50 [2] | inhibition [3] | inhibition [21] | also measured
22 | c1ccc2sc(COc3ccc(OCCCc4nnn[nH]4)cc3)cc2c1 | – | – | 9% | 36% | –
23 | Cc1cc(OCCCc2nnn[nH]2)cc(OCc2ccc3ccccc3n2)c1 | 6.19 | – | – | – | inhibition at 1 µM [22]: 20%
24 | c1ccc2c(COc3ccc(OCCCc4nnn[nH]4)cc3)nccc2c1 | – | – | – | – | inhibition [23]: 7%
25 | c1ccc(-c2cccc(COc3ccc(OCCCc4nnn[nH]4)cc3)n2)cc1 | – | – | 48% | 50% | –
26 | O=C(Nc1ccc2ccccc2n1)c1ccc(OCCCc2nnn[nH]2)cc1 | – | – | 33% | 43% | –
27 | CCCCCC(O)c1cccc(OCc2ccc3ccccc3n2)c1 (stereo not given) [REV-5901] | 5.82 | – | – | – | –
28 | c1cc(OCCCCc2nnn[nH]2)cc(OCc2ccc3ccccc3n2)c1 | 7.12 | 0.12 µM | – | – | Inhibition [10]: 64%
29 | O=C(Nc1ccc(OCCCc2nnn[nH]2)cc1)c1ccc2ccccc2n1 | – | – | 25% | 4% | –
30 | c1cc(OCCCc2nnn[nH]2)cc(OCc2cnc3ccccc3c2)c1 | – | – | 15% | -10% | –
31 | c1ccc2nc(CSc3ccc(OCCCc4nnn[nH]4)cc3)ccc2c1 | 6.27 | – | – | – | –
32 | O=C(O)CCCOc1ccc(OCc2ccc3ccccc3n2)cc1 | 5.92 | 0.8 µM | – | – | –
33 | c1cc(OCc2ccc3ccccc3n2)cc(-c2nn[nH]n2)c1 | 6.94 | 0.2 µM | – | – | ED50 [10]: 145 mg/kg
34 | c1ccc2nc(COc3ccc(OCCCc4nnn[nH]4)cc3)ccc2c1 | 7.16 | 0.25 µM | – | – | ED50 [9]: 7 mg/kg; ED50 [10]: 50 mg/kg; half-life [16]: ~4 h
35 | CCOC(=O)CCCOc1cccc(OCc2ccc3ccccc3n2)c1 | 6.80 | 0.6 µM | – | – | ED50 [9]: 15 mg/kg; Inhibition [24]: 83%
36 | c1ccc2c(c1)CCC(COc1ccc(OCCCc3nnn[nH]3)cc1)N2 (stereo not given) | – | – | – | 22% | –
37 | O=C(CCCOc1ccc(OCc2ccc3ccccc3n2)cc1)NS(=O)(=O)c1ccccc1 | 7.51 | 0.019 µM | – | – | Inhibition [25]: 24%; Inhibition [18]: 64%
38 | c1ccc(OCc2ccc3ccccc3n2)c(OCCCc2nnn[nH]2)c1 | 5.48 | – | – | – | –
39 | c1ccc2nc(COc3ccc(Cc4nnn[nH]4)cc3)ccc2c1 | 6.56 | 1 µM | – | – | –
40 | c1ccc2nc(COc3ccc(CCCCc4nnn[nH]4)cc3)ccc2c1 | – | – | – | – | Inhibition [20]: 35%
41 | CCOC(=O)CCCOc1ccc(OCc2ccc3ccccc3n2)cc1 | 6.30 | 2 µM | – | – | –
42 | Cc1cc(OCc2ccc3ccccc3n2)ccc1OCCCc1nnn[nH]1 | 6.77 | – | – | – | –

Source: ChEMBL document CHEMBL1124743, “Development of a novel series of (2-quinolinylmethoxy)phenyl-containing compounds as high-affinity leukotriene receptor antagonists. 1. Initial structure-activity relationships” (J Med Chem, 1990)
